Tested on: MS2 coat protein
Experiment: apparent Kd, MS2 coat protein; higher = weaker binding; RNA-MaP array; FMN 200 µM where present
Summary of the method: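 Green signal was scaled to red-channel RNA signal and control-cluster median Fmax, and the apparent Kd was taken as the median of filtered per-cluster binding-curve fits. The binding series used SNAP-549-labelled MS2 coat protein from 0.7 or 1.5 nM, doubling to 3 µM, on designs transcribed by stalled E. coli RNA polymerase on Illumina sequencing-chip clusters. Each series ran without and then with constant ligand in 100 mM Tris-HCl pH 7.5, 80 mM KCl, 4 mM MgCl2, BSA, DTT, yeast tRNA and Tween-20.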

[1] = designed as: OFF switch for flavin mononucleotide, no ligand
[2] = ligand present: flavin mononucleotide, designed as: OFF switch for flavin mononucleotide
[3] = designed as: ON switch for flavin mononucleotide, no ligand
[4] = ligand present: flavin mononucleotide, designed as: ON switch for flavin mononucleotide

| Sequence | apparent Kd [1] [nM] | apparent Kd [2] [nM] | apparent Kd [3] [nM] | apparent Kd [4] [nM] |
| --- | --- | --- | --- | --- |
| UACAGACAUGAGGAUCACCCAUGUAAGGAUAUCGGUACUGAUGGUAUAAUCUACUCAGCGAGAAGGUACAGUGU | 33.6 | 33.2 | – | – |
| UGUUGUAUUACAGGAUAUCUAUUAUUAUUAUUUAGAGAAGGGUAUUCACAUGAGGAUCACCCAUGUAUAUACGAGGAAGUUGUG | – | – | 43.7 | 45.5 |
| ACUUAUAGAGGAUAUACAGAAUAUUACAUGAGGAUCACCCAUGUUCUUCAAUGUAUAUUUGUAGAAGGCUAAGGAA | 50.6 | 249 | – | – |
| CCUCGACAUGAGGAUCACCCAUGUUAGGAUAUGGGAGCGGGAAUUUGAGUAUUCGUACCCAGAAGGAACAGUUA | 42.6 | 96 | – | – |
| GAGUGACAUGAGGAUCACCCAUGUAAGGAUAUACGGUUGGUAGAGAGAGGGCUAAAGGGUAGAAGGUACGAAGG | 76.7 | 48.7 | – | – |
| AGCUAGUCAGGAUAUACGAACAUGUCAUUAGACGUGAAGGGACAUGAGGAUCACCCAUGUAGAAGGGACUAGCA | 40 | 134 | – | – |
| CUAAAUUAGUAGAAGGACGGAGAGUAAGAAGUCGUAGGAUAUACAUAAGACAUGAGGAUCACCCAUGUGUGUAUGUUGGGUAUG | 6.54 | 6.65 | – | – |
| CAUUAAUUCAUUAUAGUAAUUAUACAGGAUAUGUAACAUGAGGAUCACCCAUGUAUUCUUGGUUAACAGAAGGGUAUUACAAGU | 16.5 | 28.4 | – | – |
| GCUACCAAAGAAGCCAACAUGAGGAUCACCCAUGUAUGUUGGUAGGAUAUCGUAUGCAAAGCAUACGAGAAGGGCUAAGGUAGC | – | – | 98.8 | 116 |
| GUGACGAUGUAAGGAUAUGCUGAGGAAUACUCAGCAGAAGGUACAUGAGGAUCACCCAUGUAAAUAAUAAGAAAUAAACGUCAC | 16 | 24.9 | – | – |
| CAAAGUGGAGGAUAUACAUGAGGAUCACCCAUGUAAGGACAAUAAAUAAGAAGAAGAAGUAGAAGGCCACUCAA | 31.1 | 41.6 | – | – |
| UUAUAUAGAGUGAGGAUAUGCUGGUCCUUGGAUCAGCAGAAGGCACAUGAGGAUCACCCAUGUAAAAUAAUAUU | 24.2 | 41.1 | – | – |
| UUACUCAUGUAAGGAUAUGCAGCCGUUUCGGCUGCAGAAGGUACUAUAAUACAUGAGGAUCACCCAUGUCUAUAAAAUAAAGGC | – | – | 48.9 | 50.2 |
| GUAUAGAUUACAUGAGGAUCACCCAUGUCAGAACGGGUAAUCAGAAGGUAUUAUUAGAGAAAGGGUAAGGAUAUGAUUUUAUAU | – | – | 598 | 389 |
| UCAUGCAUAGCGAUAUGAUCGAGAGAUCAUGUCGCUAAAUUUAGAAGGACAUGAGGAUCACCCAUGUAGGAUAUGGGAGCAUGU | – | – | 535 | 63.2 |
| UUUGUUUAUGUGAGGAUAUACUGUUUGUUUUGUUUGUAGAAGGUACAUGAGGAUCACCCAUGUUUUGUUUUUUU | 22.8 | 20.5 | – | – |
| GACAUCGCAGGAUAUUAUUGUUUGUACAUGAGGAUCACCCAUGUUAAUUGGGUUAAUGUUUAAGAAGGGCGGUGUC | 642 | 557 | – | – |
| AGACGGAGCUGAGGAUAUUACAUGAGGAUCACCCAUGUAAGUCUCCAGGAAACUGGAGACAAAUGUAAGAAGGCAGCUCCGUCA | 19.3 | 29.5 | – | – |
| UGUCCUUGAGGCUCGGACGUGUCGCCAGAAGGCAAUUUCUGACAUGAGGAUCACCCAUGUCCAAUUGAGGAUAUGGCUGCGUUG | – | – | 17.3 | 5.56 |
| UGGUACAUGGGAGGAUAUCAUGUAGUAACAUGAGGAUCACCCAUGUCGAUGGAGACAUCGGAGAUUGAGAAGGCCCAUGUACCU | – | – | 921 | 32.5 |
| UCUGAGGUCACAGGAUAUCAUACGUCGGCACGUUGAGAAGGGUGACCGAGCUACAUGAGGAUCACCCAUGUGCUGUCGUAACAA | – | – | 85.4 | 164 |
| AAUGAGACCGCAGGAUAUCCACAUGAGGAUCACCCAUGUUCUCAGGUCGUAAGCACGACCUGCGAGGAGAAGGGCGACCUCAUA | – | – | 395 | 33.8 |
| AUCCCGAUAGCAGGAUAUUUCUGCAGUUGUGGUUAGGUCGCCCUACAUGAGGAUCACCCAUGUAGAGAGAAGGGCUGUGGUAAU | 6.71 | 6.83 | – | – |
| ACAUUGCUAGGAUAUCGCGGUAAGGACAUGAGGAUCACCCAUGUGGUGCCGUGGGAGGCCCGAGAAGGAGCGACCU | 23.1 | 25.9 | – | – |
| UGGAUCAUCGGAGGAUAUCAUGUAUAUACAUGAGGAUCACCCAUGUCGAUGGAGACAUCGGAGAUUGAGAAGGCCGAUGAUCCU | – | – | 910 | 30.5 |
| GCUGGACAAGGAUAUACAUUCGUGCUUCGGCACGUAAGAUCACAUGAGGAUCACCCAUGUAGAAGGUGUCCAGC | 67.8 | 612 | – | – |
| GGAUAGGACAGAGGAUAUACGGGCUAGAGAUACUAGCAAAAUUUCCUCACAUGAGGAUCACCCAUGUAGAAGGCUGUCCUAUCG | 70.1 | 864 | – | – |
| GUAUACGAUGAGGAUAUAUGAUAUCAAAGCAUCAUAGAAGGCAUCACAUGAGGAUCACCCAUGUGAUCUUCUAG | 15.7 | 52.6 | – | – |

| Sequence | apparent Kd [1] [nM] | apparent Kd [2] [nM] | apparent Kd [3] [nM] | apparent Kd [4] [nM] |
| --- | --- | --- | --- | --- |
| GAGCGCUGUCGAGAGGAUAUGCGGUGAUGGACAUGAGGAUCACCCAUGUUAGCGAUAGCAUUACGGUAGAAGGCUCUACAGCUGC | – | – | 33.4 | 15.4 |
| AUAAUUUAAGUGAGGAUAUACCUAUGGAAACAUAGGUAGAAGGCACAUGAGGAUCACCCAUGUUUUUACACAAA | 17.8 | 37.9 | – | – |
| GCUGCAUAGGCAGGAUAUGCAAUAAUUCGAAUAAAAUAUAACGAAUUAACAUGAGGAUCACCCAUGUAGAAGGGCCUGUGCAGU | 18.4 | 16 | – | – |
| AUGAAGUCAGGAUAUGCCACGUAAAGCCAUGGCUUUGGAGUGUAGAAGGGACAUGAGGAUCACCCAUGUUGUCC | 30.9 | 32.2 | – | – |
| UGCUAAUUGUAGAAGGGUGACAUGAGGAUCACCCAUGUGCACGCGCGAUUUACGGCGCGCGUGCCACAGGAUAUACAGUUGAGU | – | – | 58.1 | 34.6 |
| UUUUACAUAGGAUAUAGUUGCUUUUACAUGAGGAUCACCCAUGUCUCUCCUCUCUCUCUUCUAGAAGGAUGUUUCU | 54.7 | 46.5 | – | – |
| GCCAUCGCAUGAGGAUAUGGUCUGGUUUCCAGACCAGAAGGCAUGUCAUAAGACAUGAGGAUCACCCAUGUAGUUAAGAUGGCA | – | – | 714 | 47.7 |
| UGUCGGAGCAGAGGAUAUUACAUGAGGAUCACCCAUGUAUGAACCAAUAGCUGGAAACAGCAAUCUAAGAAGGCUGCUCCGACA | 4.47 | 4.34 | – | – |
| UAGUGGCAAGGAUAUACAGAGGAGAGGAUUGCAAGAGGUGGACAUGAGGAUCACCCAUGUAGAAGGUGCAGAGA | 239 | 281 | – | – |
| GGUACUCAAAGAGUACCAAUACGAACAUGAGGAUCACCCAUGUAGGAUAUGCUACUCAAAGAGUAGCAGAAGGACAUGUGCCUG | 17.9 | 95.1 | – | – |
| AGUAGAUCAGGAUAUACGUGAAAGGUCAAAGUGUCCAAUCUACAUGAGGAUCACCCAUGUAGAAGGGAUCUACA | 15.2 | 14.6 | – | – |
| GGAGCACACAUUAACAUGAGGAUCACCCAUGUCAAAGGACAUGAGGAUAUGGAUCCGAAAAGGAUCCAGAAGGCAUGGUGCUCC | – | – | 173 | 11.1 |
| CAGUUUUGAGGAUAUCCAUCCUCCUACAUGAGGAUCACCCAUGUUUCCCUCUGGGUUUUCGGAGAAGGCAGUUAUC | 341 | 251 | – | – |
| AAGAAGUGAGGAUAUACGCGAACAAAAAAAAAAAAGAAAGCGUAGAAGGCACAUGAGGAUCACCCAUGUCCAAA | 27.2 | 36.3 | – | – |
| GCUCGUGGACAGAAGGCGACAUGAGGAUCACCCAUGUUGGCUCGGGUAUGACCAAUCCGCAUGAUCGAGGAUAUGUCUGCGGGC | 419 | 19.2 | – | – |
| AAGUAUAAGGGCAUUAAACAUGAGGAUCACCCAUGUACAAUAGAGGAUAUGCAUUUUGGUUUAGAGUAGAAGGUUAGAGAAAAU | 28.2 | 33.5 | – | – |
| UUAUUCUAUAUAGGAUAUUGAUGUAAUUUAUUUCAAGAAGGAUAUACAUGAGGAUCACCCAUGUUGGAUAGGGUUAGUUUGUUU | – | – | 81.1 | 91.1 |
| GUUAAGUGAGGAUAUGGUGAGUAGUGCCAGAGCGCUGCUCACCAGAAGGCACAUGAGGAUCACCCAUGUAUAGC | 15.7 | 31.5 | – | – |
| AUAAAUCAUGUAGGAUAUGCGUGGCGAAGCUAUGCAGAAGGACAUGAGGAUCACCCAUGUCUUUCUGUCUGCGUACAGACAGGA | 23.9 | 115 | – | – |
| AGUCGGAGCAGAGGAUAUACAUGAGGAUCACCCAUGUAAUAAGAUCAAGCCUGGAAACAGGCAAUGUAGAAGGCUGCUCCGACA | 34.2 | 338 | – | – |
| GUAGCAUACCGAGGAUAUUCAUCCGGAAACGGACAUGAGGAUCACCCAUGUGCAGAAAACUGCUGGGAGAAGGCGGAAUGCUAC | – | – | 89.7 | 16.9 |
| AACAAUCUAUCUGAGGAUAUCAUGAAAAAAACAUGAGGAUCACCCAUGUGCAGGAAAACUGCAUAUGAGAAGGCAGAUAGAUUGA | – | – | 702 | 27 |
| CUAUAGAUAUCAGGAUAUCUAUUUCCUACAUGAGGAUCACCCAUGUAGAGGAUCACCCAUGUAAAGGAGAAGGGAUAUCUAUAG | – | – | 91.3 | 20.4 |
| GCCAUCGCAUGAGGAUAUGCUCGGGUUUCCCGAGCAGAAGGCAUGUAAUAAGACAUGAGGAUCACCCAUGUAGUUAAGAUGGCA | – | – | 7.48 | 5.3 |
| CAGAAGUCAGGAUAUGCAUGGCGGGACUUGCGUCGUGGCGUGCAGAAGGGACAUGAGGAUCACCCAUGUGGAGU | 173 | 251 | – | – |
| AAUAAACAUGAGGAUCACCCAUGUCAGGAUAUCCUAAAUAAAAAAAUAUAAAGAAGAAGGAGAAGGGACUAAAA | 111 | 120 | – | – |
| CGCCCGUAAGGAUAUACAUGAGGAUCACCCAUGUCGGUAACCGAAGGGCGAUACCUUUGUAGAAGGUACUGCGU | 14.8 | 13.7 | – | – |
